Data set [1] in a line: Cysteamine reactivity in PBS assessed as free compound level at pH 7.4 measured after 4 hrs by DTNB reagent based RP-UHPLC analysis. A digest of the protocol:
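The compound was reacted with excess cysteamine in pH 7.4 phosphate buffer with CH3CN cosolvent at 37 °C. Remaining compound was followed by UHPLC over 4 h, sampled at 30 min, 60 min and 4 h, and expressed as percent of starting concentration.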

In data set [2] the target is NACHT, LRR and PYD domains-containing protein 3 (Mus musculus) (UniProt Q8R4B8). Description: Inhibition of NLRP3 inflammasome in LPS-primed C57BL/6 mouse bone marrow derived macrophages assessed as reduction in ATP-induced IL-1beta production at 10 uM preincubated for 1 hr followed by stimulation with ATP measured after 30 mins by ELISA. The gist of the method: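 C57BL/6 bone marrow macrophages, differentiated with 20% L-cell medium, were primed with LPS (1 µg/mL, 3 h). They were then exposed to compound or vehicle for 1 h and stimulated with ATP (5 mM, 30 min). IL-1β released into the medium was measured by ELISA.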
Chain of NACHT, LRR and PYD domains-containing protein 3 (Mus musculus) (Q8R4B8 whole entry, the tested form may be a part): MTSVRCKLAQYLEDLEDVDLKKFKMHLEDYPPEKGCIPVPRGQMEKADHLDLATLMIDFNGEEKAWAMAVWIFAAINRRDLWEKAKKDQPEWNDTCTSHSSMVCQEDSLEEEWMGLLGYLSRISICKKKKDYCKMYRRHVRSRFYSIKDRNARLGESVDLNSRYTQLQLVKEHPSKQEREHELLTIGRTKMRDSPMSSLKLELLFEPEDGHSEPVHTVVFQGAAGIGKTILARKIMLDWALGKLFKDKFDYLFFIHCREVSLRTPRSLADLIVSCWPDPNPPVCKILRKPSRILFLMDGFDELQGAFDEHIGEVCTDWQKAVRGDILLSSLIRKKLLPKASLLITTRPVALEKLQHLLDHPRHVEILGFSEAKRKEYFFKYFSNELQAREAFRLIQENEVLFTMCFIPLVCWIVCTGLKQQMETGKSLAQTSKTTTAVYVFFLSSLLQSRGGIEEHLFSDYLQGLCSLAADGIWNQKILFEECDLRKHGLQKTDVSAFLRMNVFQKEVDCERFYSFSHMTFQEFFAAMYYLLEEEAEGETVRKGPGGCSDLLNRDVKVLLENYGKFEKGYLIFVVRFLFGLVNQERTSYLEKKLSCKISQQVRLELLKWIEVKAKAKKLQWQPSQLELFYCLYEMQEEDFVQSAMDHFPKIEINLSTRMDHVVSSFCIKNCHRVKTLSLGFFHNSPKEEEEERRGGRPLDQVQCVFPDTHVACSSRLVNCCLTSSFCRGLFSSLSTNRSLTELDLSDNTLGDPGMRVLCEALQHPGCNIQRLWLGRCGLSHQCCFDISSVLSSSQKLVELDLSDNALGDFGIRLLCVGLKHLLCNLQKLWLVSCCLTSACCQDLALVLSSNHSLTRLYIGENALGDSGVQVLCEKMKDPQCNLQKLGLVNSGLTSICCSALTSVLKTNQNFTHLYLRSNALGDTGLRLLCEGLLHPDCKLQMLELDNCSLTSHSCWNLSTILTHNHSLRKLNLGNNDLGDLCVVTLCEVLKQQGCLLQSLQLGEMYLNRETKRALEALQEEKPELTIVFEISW
(An ELISA detects its analyte on a solid surface through an enzyme-linked reagent.)

For a further data set, the species on record is Mus musculus. Nature of the data set: Inhibition of NF-kB signaling pathway in C57BL/6 mouse bone marrow derived macrophages assessed as reduction in LPS-induced TNFalpha gene expression at 10 to 100 uM preincubated for 30 mins followed by LPS stimulation measured after 4 hrs by qRT-PCR analysis. The gist of the method:
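C57BL/6 bone marrow macrophages, differentiated with 20% L-cell medium, were preincubated with compound for 30 min. They were then left untreated or given LPS (1 ng/mL, 4 h). Tnfa, Il6 and Il1b expression was measured by quantitative RT-PCR as 2^-ΔΔCt.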

The next data set deals with T1, Caspase-1 (Homo sapiens) (UniProt P29466).
T1 sequence (whole entry): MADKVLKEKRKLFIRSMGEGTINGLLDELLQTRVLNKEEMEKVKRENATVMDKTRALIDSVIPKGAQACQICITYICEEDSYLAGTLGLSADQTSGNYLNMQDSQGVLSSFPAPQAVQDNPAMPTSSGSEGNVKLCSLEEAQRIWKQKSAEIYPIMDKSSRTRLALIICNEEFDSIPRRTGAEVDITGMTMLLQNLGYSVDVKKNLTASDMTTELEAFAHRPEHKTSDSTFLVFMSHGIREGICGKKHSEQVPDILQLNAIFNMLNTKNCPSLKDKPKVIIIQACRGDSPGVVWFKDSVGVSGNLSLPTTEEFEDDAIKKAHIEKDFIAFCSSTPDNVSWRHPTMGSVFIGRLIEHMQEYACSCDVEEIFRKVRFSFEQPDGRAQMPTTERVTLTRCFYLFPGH
Nature of the data set: Inhibition of recombinant human caspase-1 at 10 to 100 uM using z-YVAD-AFC as substrate measured every 10 mins for 3 hrs by fluorescence analysis.

Data set [3] has as its target NACHT, LRR and PYD domains-containing protein 3 (Homo sapiens) (UniProt Q96P20). Description: Irreversible inhibition of His-FLAG- tagged NLRP3-ATPase (unknown origin) at 100 uM preincubated for 55 mins followed by ATP addition measured after 40 mins by ADP-Glo assay. The gist of the method: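 His-FLAG NLRP3 (105 ng/well) captured on anti-FLAG-coated, BSA-blocked wells for 3 h at 4 °C. Compound (100 µM final, 2% DMSO) preincubated 55 min at 37 °C. Wells were washed three times (or not washed), then ATP (250 µM) was added for 40 min at 37 °C. ADP was read by ADP-Glo. Equal protein loading was checked by anti-His ELISA.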
(In general: ADP-Glo first removes unused ATP, then detects ADP through luciferase.)

Data set [4] can be described thus: Stability of the compound in simulated gastric fluid at 1.56 mg as suspension in olive oil and pH 2 after 2 hrs by UHPLC-MS analysis. A digest of the protocol: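 1.56 mg suspended in 100 µL olive oil, mixed with 100 µL SGF (pH 2, pepsin 3.2 mg/mL) for 2 h at 37 °C with shaking. Then 200 µL SIF (pH 7, pancreatin 2 mg/mL) was added for a further 2 h. Dedicated samples at 0, 30, 60 and 120 min were extracted with acetonitrile and analysed by UHPLC-MS. ≥3 repeats.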

The subject of a further data set is Jejunum. Description: Drug metabolism in Sprague-Dawley rat jejunum assessed as 2-(2-chlorobenzyl)acrylic acid level at 12.5 mg as suspension in olive oil measured after 2 hrs by UHPLC-M. Type of data set: ADME, tissue-based. Particulars: in vivo.
A further data set has as its system Liver. Nature of the data set: Drug metabolism in Sprague-Dawley rat liver microsomes assessed as formation of 2-(2-chlorobenzyl)acrylic acid at 100 uM up to 2 hrs in absence of NADPH by UHPLC-MS analysis. Type of data set: ADME, microsome. (In general: Microsomes from liver hold many membrane-bound enzymes, among them those of drug oxidation.)
The test system of data set [5] is Rattus norvegicus. Nature of the data set: Antiinflammatory activity in DNBS-induced Sprague-Dawley rat colitis model assessed as DNBS-induced macroscopic damage score at 12.5 mg/kg/day, ig administered as suspension in olive oil for 6 days simulatneously with 6 days of DNBS-challenge (reference value: 8.6 +/- 0.6). Type of data set: functional.
For data set [6], the system named is Rattus norvegicus. Nature of the data set: Antiinflammatory activity in DNBS-induced Sprague-Dawley rat colitis model assessed as DNBS-induced macroscopic damage score at 25 mg/kg/day, ig administered as suspension in olive oil for 6 days simulatneously with 6 days of DNBS-challenge (reference value: 8.6 +/- 0.6). Type of data set: functional.
The test system of data set [7] is Rattus norvegicus. Nature of the data set: Anti-inflammatory activity in DNBS-induced Sprague-Dawley rat colitis model assessed as reduction in DNBS-induced increase in MPO levels in colon at 12.5 to 50 mg/kg/day, ig for 6 days simulatneously with 6 days of DNBS-challenge by ELISA. The format is functional, organism-based. The gist of the method: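 DNBS colitis (15 mg intrarectal in 50% ethanol) was treated by the intragastric route for 6 days from induction (1 mg/kg/day in 1% methylcellulose, or 12.5–50 mg/kg/day in olive oil). Colonic samples (30 mg) were taken adjacent and distal to the necrotic area, homogenized, and assayed for MPO by ELISA. Results are ng MPO per mg tissue, mean ± SEM, n = 10.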

In data set [8] the test system is Rattus norvegicus. Description: Anti-inflammatory activity in DNBS-induced Sprague-Dawley rat colitis model assessed as reduction in DNBS-induced IL-1beta levels in colon administered ig for 6 days simulatneously with 6 days of DNBS-challenge by ELISA. The format is functional.
The test system of data set [9] is Rattus norvegicus. Description: Anti-inflammatory activity in DNBS-induced Sprague-Dawley rat colitis model assessed as DNBS-induced TNFalpha levels in colon at 25 mg/kg/day, ig for 6 days simulatneously with 6 days of DNBS-challenge by ELISA (reference value: 5.9 +/- 0.6 pg/mg). The format is functional.
In data set [10] the test system is Rattus norvegicus. Description: Anti-inflammatory activity in DNBS-induced Sprague-Dawley rat colitis model assessed as DNBS-induced TNFalpha levels in colon at 50 mg/kg/day, ig for 6 days simulatneously with 6 days of DNBS-challenge by ELISA (reference value: 5.9 +/- 0.6 pg/mg). The format is functional.
Data set [11] concerns Rattus norvegicus. Description: Toxicity in Sprague-Dawley rat at 50 mg/kg/day, ig. Type of data set: organism-based. Particulars: in vivo, po. The gist of the method:
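Rats received intrarectal DNBS (15 mg in 0.25 mL 50% ethanol) or none. Dosing was intragastric for 6 days from induction: compound 12.5–50 mg/kg/day in 0.2 mL olive oil, or dexamethasone 1 mg/kg/day in 0.2 mL 1% methylcellulose. Body weight change was recorded at end; n = 10, mean ± SEM.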

Each structure is given as a SMILES string. Active and inactive are the calls of the source. The calls are words filed in the database; no cut-off is given here.

What is called inhibition is the relative decrease from the control value, in per cent.

Chain of NACHT, LRR and PYD domains-containing protein 3 (Homo sapiens) (Q96P20 whole entry, the tested form may be a part): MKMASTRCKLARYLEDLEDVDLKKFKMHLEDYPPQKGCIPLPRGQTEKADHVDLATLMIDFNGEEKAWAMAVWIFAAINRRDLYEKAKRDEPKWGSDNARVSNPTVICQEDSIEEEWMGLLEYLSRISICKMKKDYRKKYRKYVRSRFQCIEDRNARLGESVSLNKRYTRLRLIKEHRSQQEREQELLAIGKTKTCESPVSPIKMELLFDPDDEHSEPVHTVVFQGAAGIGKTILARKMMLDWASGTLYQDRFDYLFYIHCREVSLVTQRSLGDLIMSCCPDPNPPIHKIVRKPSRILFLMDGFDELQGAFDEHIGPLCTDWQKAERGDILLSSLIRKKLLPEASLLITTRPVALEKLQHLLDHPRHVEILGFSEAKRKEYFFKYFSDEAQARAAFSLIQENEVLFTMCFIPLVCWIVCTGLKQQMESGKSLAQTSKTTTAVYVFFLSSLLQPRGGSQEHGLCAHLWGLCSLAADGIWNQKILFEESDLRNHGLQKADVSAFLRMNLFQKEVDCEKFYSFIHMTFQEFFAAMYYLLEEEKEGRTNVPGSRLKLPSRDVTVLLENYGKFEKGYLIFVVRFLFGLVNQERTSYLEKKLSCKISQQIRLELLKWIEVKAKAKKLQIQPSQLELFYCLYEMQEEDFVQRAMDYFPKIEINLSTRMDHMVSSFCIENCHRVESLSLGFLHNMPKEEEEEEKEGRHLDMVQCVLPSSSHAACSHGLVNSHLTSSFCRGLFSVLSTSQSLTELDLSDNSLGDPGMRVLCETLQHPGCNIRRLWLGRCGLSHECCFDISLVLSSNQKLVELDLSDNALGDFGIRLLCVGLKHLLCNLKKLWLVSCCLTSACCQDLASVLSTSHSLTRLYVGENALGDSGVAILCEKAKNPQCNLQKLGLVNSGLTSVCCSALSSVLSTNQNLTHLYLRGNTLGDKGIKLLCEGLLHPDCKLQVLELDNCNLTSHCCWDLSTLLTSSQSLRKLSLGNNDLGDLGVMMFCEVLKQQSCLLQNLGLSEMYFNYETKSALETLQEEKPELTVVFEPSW

For `C=C(Cc1ccccc1Cl)C(=O)OCC`, the Stability in data set [1] is 77.5%; in data set [4] it was above 99.5%. Besides, the inhibition entry (in data set [2]; in the data set listed under Mus musculus) was “Active” in each case. Also, the inhibition entry at Caspase-1 (Homo sapiens) was “inactive”. Moreover, the inhibition in data set [3] stood at 45%. Further, the Drug metabolism result in the data set on Jejunum and in the data set on Liver was “Metabolite_Detected” each time. In addition, the values for the Activity_index in the data set on Rattus norvegicus [5] and in the data set on Rattus norvegicus [6] were 4.7 and 3.1, respectively. For the same molecule, the outcome in the data set with Rattus norvegicus [7] was Active. In addition, the Activity result was “Dose-dependent effect” in the data set on Rattus norvegicus [8], 3.3 pg/mg with Rattus norvegicus [9], 2.7 pg/mg with Rattus norvegicus [10] and “Non-Toxic” in the data set on Rattus norvegicus [11].

Values taken from ChEMBL document CHEMBL4014309, “Development of an Acrylate Derivative Targeting the NLRP3 Inflammasome for the Treatment of Inflammatory Bowel Disease” (J Med Chem, 2017).
